# Fewer inactive variants are shown than the library holds.
# B1: tRNA (parent)
# chain: GUUCCGUUGGCGUAAUGGUAACGCGUCUCCCUCCUAAGGAGAAGACUGCGGGUUCGAGUCCCGUACGGAACG
# Variants of: B1
# Test: yeast fitness relative to wild type (ratio to wild type); higher = fitter; tRNA-Arg(CCU), competitive growth, 37 C, YPD
# In short: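 Changes in genotype frequencies gave Darwinian fitness relative to wild type. Frequencies were read by 100-nucleotide paired-end sequencing of gene amplicons before and after pooled Saccharomyces cerevisiae strains, carrying tRNA-Arg(CCU) gene variants at the native locus, were competed in YPD at 37°C for 24 hours in six replicates. A genotype was kept only with ≥ 100 starting reads, and estimates < 0.5 were set to 0.5.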
row,Variant,yeast fitness
1,A14U A37U U47A,0.632
2,A14U A37U U47C,≤ 0.5
3,A14G G18C C60A C66U,≤ 0.5
4,A14G C24G C31U,≤ 0.5
5,U13C C66U,0.932
6,A14U A21U,0.547
7,A14U A21C,0.705
8,A14C U19G G44C C62G,≤ 0.5
9,A14G C61G,0.721
10,A14C A15U C34G G50A,≤ 0.5
11,A14C A40U C55G C61U C66U,≤ 0.5
12,U13G C61A G67A,≤ 0.5
13,A14C C46G C62U C66U,≤ 0.5
14,U13C C31A C49G C61G,≤ 0.5
15,A14C C24G C31A C33G G44C,0.584
16,U13G A42U C55U C62G A70C,0.525
17,A14G A15U G39U C61U,≤ 0.5
18,A14G A36U A65G,≤ 0.5
19,A14G G48A C62A,0.65
20,U13C G25C U28G G58A C60G,0.622
21,A14C U16A G41C,≤ 0.5
22,U13G G25C,0.797
23,U13G A69U,0.931
24,U13G U35G A40G G58C A65U,≤ 0.5

row,Variant,yeast fitness
1,A14G A57C,0.555
2,A14C A21U C46A A69C,0.59
3,A14G U26C A37G C61U G68A,≤ 0.5
4,A14G C49G G56C,≤ 0.5
5,U13G C29U C33U G63A,≤ 0.5
6,A14U A15U C49U G56C,≤ 0.5
7,A14G U28C G67A,0.534
8,U13G C33U G41C,0.581
9,A14C U19G C31G C33U A42G U64C A65G A69C,≤ 0.5
10,A14U A15G C34G C61U A70C,≤ 0.5
11,U13C C31A C46U A70C,≤ 0.5
12,A14G C24G C66U,≤ 0.5
13,A14C U28A A42U U54A,≤ 0.5
14,A14G C29G C31U A70C,0.51
15,A14G C29G C31U A70G,≤ 0.5
16,A14G A21C C30G C55G,0.533
17,A14C C27G C46G C62U,≤ 0.5
18,U13C C30G A37U U47C A70G,≤ 0.5
19,U13G G56A,1.06
20,A14G U32G A45G A69U,≤ 0.5
21,U13C G17A U47C A65G,≤ 0.5
22,U13C G48A C62A,0.689
23,U13G G18C C30U C33G A65C A70G,≤ 0.5
24,U13C U47C C62U C66U,≤ 0.5

row,Variant,yeast fitness
1,A14G A15G C33G C34U A43C C49G C61G C66U A69U,≤ 0.5
2,A14G C31U A37G A45C A70G,≤ 0.5
3,A14G C34U C49A C60U,0.512
4,A14G C62U,0.937
5,A14G A37C G56A,≤ 0.5
6,A14G C29U G52C,≤ 0.5
7,A14C G50A C55G C62A,0.692
8,U13G U26C C49G,≤ 0.5
9,A14C U19C C33G,0.641
10,A14C A21C C46A C49U,≤ 0.5
11,A14G C30U,0.81
12,A14U A43C U54A,≤ 0.5
13,A14G U32A,0.554
14,A14G U16G G18C U59A A65U,≤ 0.5
15,U13G U47G C66U,≤ 0.5
16,A14C A40C U47C A57C,≤ 0.5
17,A14G A43C A45G,0.585
18,A14G C27G C34G A37U U64A,0.667
19,A14U A42U C49U C61U C66U,≤ 0.5
20,A14U A45C G56A,0.581
21,A14G C27U U47A C62U,0.566
22,A14U A45C C49U A65C,≤ 0.5
23,A14C U28A C61G A69G,≤ 0.5
24,A14G C24A,0.666

row,Variant,yeast fitness
1,A14G G38A,0.799
2,U13G C30U C55A,≤ 0.5
3,U13C U32C A40G,≤ 0.5
4,A14G C24U G56A,0.813
5,A14U A21C C22U C33G A45G C46G G52C,≤ 0.5
6,A14G C29U,0.988
7,A14C C22U A70G,≤ 0.5
8,U13G G41C G51A,0.564
9,A14C G67A,0.695
10,A14C C30A C31G U64A,0.584
11,A14C U16C G51C G58A,0.528
12,A14G C29U G39A C49U G56C,≤ 0.5
13,A14C U59C,0.687
14,A14G A21C G63C,0.546
15,U13G G41U C66G,≤ 0.5
16,U13C G17A C22A G25A,≤ 0.5
17,A14G U26G,0.81
18,A14C G23A A45U C61U,0.782
19,A14C A21U A42C G58C,≤ 0.5
20,U13C U26G U35C G63A A70G,≤ 0.5
21,A14G C55G A57C,0.598
22,A14G A37G,0.718
23,A14C A21C C24U A36U A43U C55U,≤ 0.5
24,A14C A20C G67A,≤ 0.5

row,Variant,yeast fitness
1,U13G C49G,0.823
2,A14G U32C C55U,≤ 0.5
3,A14C C27U C30U C34A C62A,≤ 0.5
4,A14C A37C A65U,≤ 0.5
5,A14G A43G G52C U53C G63C,≤ 0.5
6,A14C A20G A42C G48C,≤ 0.5
7,A14C C34A A37G A70U,≤ 0.5
8,A14U A15G C55G C61G,0.637
9,A14C U35C A69U,≤ 0.5
10,A14G A15U,0.704
11,A14C A20U C31U G38C G67A,0.53
12,A14C C22U U32A C34U C66U,0.576
13,A14G C55A A57U G58C A69U,≤ 0.5
14,U13C C46G,0.97
15,A14G A15C C46A A69U,≤ 0.5
16,U13G A40C C49G U53A,≤ 0.5
17,A14G C22U A70C,≤ 0.5
18,A14U A15C A40G U47C G56C G67C,≤ 0.5
19,A14G U35G C55A G63A,≤ 0.5
20,U13C G48C C49U,0.772
21,A14C G51C,0.53
22,U13C C30A C31A,0.532
23,A14G C24U A65U,0.54
24,U13C C31U G44C,0.844

row,Variant,yeast fitness
1,A14U A21U G67C,0.596
2,A14G C31U U35C A40G A65U,≤ 0.5
3,U13G A42C U47A G67C,≤ 0.5
4,U13G C22U G63A,0.707
5,A14G G25A A36G A42U G68C,0.576
6,A14U A20C A37C C49G,≤ 0.5
7,A14C U19A,0.602
8,A14C G52C A57C G63C,≤ 0.5
9,A14G C30U G39A C60G,≤ 0.5
10,A14U A37G G44C A45C G50A C55G,0.594
11,U13C G51C G67A,≤ 0.5
12,A14C C49A G58U,≤ 0.5
13,A14C A45U A69U,0.619
14,A14G G23C A70U,0.564
15,U13C U47C U64G G68C,≤ 0.5
16,A14U C22A,0.668
17,U13G U47C,1.02
18,A14G U26G A37U A45U G51A A65C,≤ 0.5
19,A14G U26G A43C G68A,≤ 0.5
20,U13C C33U A45G G50A C66A A70U,≤ 0.5
21,A14C C24U A40U C55G,≤ 0.5
22,A14C C22U C34A,≤ 0.5
23,U13G C55A,0.502
24,U13C U47C,0.905

row,Variant,yeast fitness
1,A14C C24U U35C C46G G52A C61A,0.535
2,A14C C22G G25A C31U,0.528
3,A14G C34G A43C G58U A65U,≤ 0.5
4,A14G C22A C27G A42U,≤ 0.5
5,A14C G39A,0.754
6,U13G C27A C30A G63C,0.537
7,A14G C29U A37G A65G,≤ 0.5
8,A14G C30A C34A A43C C60G C62A,≤ 0.5
9,A14G A36C A57C G68A,≤ 0.5
10,A14C U16G C29U U54C,≤ 0.5
11,A14G G18A C22G C49A,≤ 0.5
12,A14G G18C C30G G52C C61A,≤ 0.5
13,A14G C31U G68A,0.568
14,A14U A57C U59A,0.703
15,A14G G18A C55U,≤ 0.5
16,A14G G41C C46A,0.791
17,A14G C33U G63A,0.614
18,A14C A21G U53A,≤ 0.5
19,A14G A20G A42U,0.696
20,A14C C55G G68C,≤ 0.5
21,A14C G48C C55U G63U,≤ 0.5
22,U13C U35A A70G,≤ 0.5
23,U13G A21C C46U G50A,0.582
